Shown are actives, neighbours in structure and some others; about 2.8% of the full set was active somewhere.
NPY Y2 blocker: NPY-Y2 receptor antagonists, primary screen, cell-based; hit rate 0.99% among 140,000; NPY-Y2 expressing cells, antagonist mode; inhibition, % at 2.7 µM; in the data active = inhibition above about 17%;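 note: 0% = vehicle with agonist challenge and 100% = reference antagonist with challenge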
NPY1 pot ag: NPY-Y1 receptor potentiators or agonists, primary screen, cell-based. Neuropeptide Y receptor type 1 (Homo sapiens), P25929. NPY-Y1 expressing cells, potentiator/agonist activation. activation, % at 3.6 µM. hit rate 0.37% among 220,000. AID 1304, 2008; in the data active = activation above about 33%, passing the limit was not always enough;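 note: cells stimulated with NPY at EC10 then isoproterenol at EC100; 0% = low agonist plus stimulus and 100% = saturating agonist plus stimulus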
Target sequence (P25929 whole entry, looked up): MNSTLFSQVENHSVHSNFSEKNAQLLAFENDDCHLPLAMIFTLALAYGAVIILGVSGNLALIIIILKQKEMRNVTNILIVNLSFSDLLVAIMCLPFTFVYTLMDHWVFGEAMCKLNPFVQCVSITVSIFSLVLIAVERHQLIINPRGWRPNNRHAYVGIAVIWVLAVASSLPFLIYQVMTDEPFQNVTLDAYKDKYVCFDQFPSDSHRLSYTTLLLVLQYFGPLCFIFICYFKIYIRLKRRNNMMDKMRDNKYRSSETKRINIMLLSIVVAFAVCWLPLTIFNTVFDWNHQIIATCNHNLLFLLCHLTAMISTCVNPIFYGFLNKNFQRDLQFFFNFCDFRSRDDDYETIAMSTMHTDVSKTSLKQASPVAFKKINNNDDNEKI
NPY Y1 blocker: NPY-Y1 receptor antagonists, primary screen, cell-based; inhibition, % at 3.6 µM; Neuropeptide Y receptor type 1 (Homo sapiens), P25929; hit rate 1% among 200,000; HEK293-CNG Y1 cells, membrane potential fluorescence; NPY at EC95, then isoproterenol;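 active = inhibition above the campaign mean inhibition of all tested compounds plus 3 SD, cut at about 20% in these data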;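 note: 0% = DMSO wells given NPY plus isoproterenol and 100% = isoproterenol alone without NPY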
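System: HEK293 cells with Y1 receptor plus CNG channel / Probe or stimulus: NPY 25 nM then isoproterenol 1 µM plus Ro 20-1724 25 µM / Compound: one concentration, 3.6 µM, in 0.4% DMSO / Schedule: compound incubation 1 h at room temperature, readout 45 min post-stimulation / Measured by: membrane potential fluorescence / Read-out: % inhibition of NPY effect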
EP2 modulator: EP2 receptor modulators, cAMP readout, primary screen, cell-based, HTRF cAMP, PGE2 stimulation. EP2-expressing cells, cAMP HTRF FRET, PGE2 co-stimulation. induction, % at 25 µM. AID 940, 2007. hit rate 0.83% among 260,000. Prostaglandin E2 receptor EP2 subtype (Homo sapiens), P43116;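 active = compounds whose cAMP rise, as percent of the full-agonist control response, exceeds 60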;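 note: rat C6 glioma line stably carrying human EP2 under a CMV promoter; the protocol text gives 20 µM as final concentration; 100% = response of wells given 1 µM PGE2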
NPY2 pot ag: NPY-Y2 potentiators or agonists, primary screen, cell-based | activation, % at 3.6 µM | Neuropeptide Y receptor type 2 (Homo sapiens), P49146 | hit rate 0.45% among 220,000 | AID 1359, 2008 | cells expressing NPY-Y2, potentiator/agonist read-out; in the data active = activation above about 27%;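 note: cells stimulated with NPY near EC25 plus isoproterenol at EC100; 0% = vehicle plus submaximal agonist and 100% = vehicle plus saturating agonist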
PGE2 EP2 inh: human EP2 receptor antagonists, primary screen, TR-FRET cAMP, C6 glioma cells. C6 glioma cells expressing human EP2; cells stimulated with saturating PGE2. inhibition, % at 25 µM. hit rate 0.52% among 260,000. AID 1422, 2008;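 active = percent inhibition above 40 after rounding to a whole number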;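 note: rat C6 glioma host cells with rolipram phosphodiesterase inhibitor present; the protocol text gives 20 µM as final concentration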
An asterisk follows results filed as active; · = no result given.

SMILES	NPY Y2 blocker	NPY1 pot ag	NPY Y1 blocker	EP2 modulator	NPY2 pot ag	PGE2 EP2 inh
N#CC1=C(N)Oc2n[nH]c(-c3cccs3)c2C1c1cccs1 (centres undefined)	2	28	5	-20	6	52*
O=C(N=c1ccn(-c2nc3ccccc3nc2NS(=O)(=O)c2ccc(Cl)cc2)cc1)c1cccs1	·	8	·	21	2	48*
CC1(C)N=C(N)N=C(N)N1c1cccc(CN)c1	·	-6	·	22	-13	4
O=C(/C(=C/O)N=Nc1ccccc1)c1ccncc1	7	-18	0	-10	-11	9
CCOC(=O)C1C2C=CC3(CN(c4cccc(C)c4)C(=O)C13)O2 (centres undefined)	·	·	·	7	·	12
O=c1[nH]c2cc3c(cc2cc1C(c1nnnn1C1CCCCC1)N1CCOCC1)OCCO3 (centres undefined)	·	·	·	0	·	8
COCCNC(=O)CCCn1c(=O)c2cc(OC)c(OC)cc2n(CC(=O)Nc2ccccc2OC)c1=O	·	-5	21*	-11	-6	6
CN(C)Cc1cc(C(C)(C)C)cc(C(C)(C)C)c1O	·	9	·	10	3	11
CCc1c(C)sc2nc(C(C)C)n3c(=O)n(Cc4ccncc4)nc3c12	·	·	·	61*	·	·
C=Cn1nccc1C(=O)O	·	·	·	-3	·	7
COC(=O)C1=C(C)N(C)C(C)=C(C(=O)OC)C1c1cccc(OC)c1OC	·	·	·	22	·	12
Cc1nn(-c2ccccn2)c2nc(-c3cccs3)cc(C(=O)NCc3ccco3)c12	4	3	17	23	-2	30
N#Cc1nc(COc2ccc(F)cc2)oc1N1CCC(Cc2ccccc2)CC1	37*	-69	32*	-12	5	·
CCc1nnc(NS(=O)(=O)c2ccc(NC(=S)NC(=O)/C=C/c3ccc(F)cc3)cc2)s1	4	9	-2	-11	10	133*
O=C(c1ccc(S(=O)(=O)N2CCCC2)cc1)N1CCC(CN2C(=O)c3cccc4cccc(c34)C2=O)CC1	·	18	·	-16	-36	9
Cc1ccc(C)n1-c1cccc(C(=O)NCCc2nc(-c3ccncc3)n[nH]2)c1	·	·	·	-31	·	2
c1csc(COc2ccccc2CNC2CCCCC2)c1	31*	9	23*	5	14	6
CC1=NNC(=S)NCCCN2CCN(CCCNC(=S)NN=C(C)C=NNC(=S)NCCCN3CCN(CCCNC(=S)NN=C1)CC3)CC2	·	·	·	56	·	45*
Cc1ccc(NC(=O)CSc2nc3nc(C)cc(C)c3c(=O)[nH]2)cc1	1	24	6	30	7	10
C(CCc1nnc2c(n1)CCCC2)Cc1nnc2c(n1)CCCC2	·	·	·	10	·	45*
C[C@H]1C[C@@H]2[C@@H]3CCC4=CC(=O)C=C[C@@]4(C)[C@@]3(Cl)[C@H](Cl)C[C@@]2(C)[C@]1(O)C(=O)COP(=O)(O)O	·	·	·	16	·	41*
Cc1c2cc[n+](CCN3CCCCC3)cc2c(C)c2c1[nH]c1ccc(O)cc12	·	·	·	14	·	51*
CC(C)NCC(O)COCc1ccc(Cl)cc1 (centres undefined)	3	35	-6	-6	36	5
Cc1ccc(-c2nc(NC(=O)c3cccnc3)sc2C)cc1C	·	·	·	10	·	9
COc1cccc(Nc2nc3ccccc3nc2NS(=O)(=O)c2cccs2)c1	-2	78*	-6	-44	43*	8
SMILES	NPY Y2 blocker	NPY1 pot ag	NPY Y1 blocker	EP2 modulator	NPY2 pot ag	PGE2 EP2 inh
Cc1ccc(C(C)C(=O)N2CCC(c3c(S(C)(=O)=O)cnc4ncnn34)CC2)cc1 (centres undefined)	·	·	·	-37	·	·
CCCc1nc(-c2ccc(-c3ccc(C)cc3)nc2OCC)no1	·	·	·	69*	·	12
CCS(=O)(=O)N1CCCC(c2nc3c(nnn3Cc3cccc(Cl)c3)c(=O)[nH]2)C1 (centres undefined)	·	·	·	7	·	14
CCOc1ccc(OCC)c(N=c2oc3c(C)ncc(CO)c3cc2C(N)=O)c1	-1	5	0	-13	3	·
Cc1n[nH]c(=S)n1/N=C/c1ccc(OCc2ccc(Cl)cc2Cl)cc1	12	19	1	-14	8	13
O=C(/C=C/c1ccco1)Nc1ccccc1N1CCCCC1	·	-44	17	62*	-17	4
Cc1cc(N/N=C/c2ccc(O)cc2O)nc(-c2ccccc2O)n1	-6	16	-7	-57	10	80*
C[C@H]1[C@H](O)[C@@H](C)C=CC=CC=CC=CC=CC=CC=C[C@H](O[C@H]2O[C@@H](C)[C@H](O)[C@@H](N)[C@@H]2O)C[C@@H]2O[C@@](O)(C[C@@H](O)C[C@@H](O)[C@@H](O)CC[C@@H](O)C[C@@H](O)CC(=O)O[C@H]1C)C[C@H](O)[C@H]2C(=O)O	·	·	·	-10	·	43*
Cc1ccccc1NC(=S)N(C)Cc1cccs1	-1	104*	-17	-5	101*	7
COCCCn1c(=N)c(C(=O)NC2CCCCC2)cc2c(=O)n3ccccc3nc21	20*	-11	15	11	14	15
CCOc1ccc2nc3c(cc2c1)CN(CCO)C(=Nc1cccc(OC)c1)S3	·	·	·	-82	·	6
CCCC(=O)N1c2ccc(-c3csc(NC(=O)c4cccc(OC)c4)n3)cc2CC1C (centres undefined)	·	·	·	-48	·	7
Cc1cc(C)nc(N2CCC(C(=O)NNC(=O)Cc3ccccc3)CC2)n1	·	-5	·	-14	-12	4
O=C(Cn1nc(-c2ccccc2)ccc1=O)Nc1ccc(N2CCN(C(=O)c3ccccc3)CC2)cc1	-7	32	-12	-18	33*	1
N#Cc1ccc(NC(=O)CSc2nc(N)c(C#N)cc2C#N)cc1	·	·	·	-5	·	43*
COc1nc(Cc2ccc(Cl)cc2)nc2ccccc12	·	-12	4	-24	-8	5
S=c1nc(-c2ccco2)c(-c2ccco2)n[nH]1	·	·	·	-5	·	11
CCn1c2cc(C)oc2c2cnn(Cc3ccccc3C(F)(F)F)c(=O)c21	·	·	·	81*	·	·
COC(=O)C(C)Sc1nc2c(c(=O)[nH]c(=O)n2C)n1CCCc1ccccc1 (centres undefined)	46*	-47	46*	37	-12	15
Cc1cc2cc(C(c3nnnn3C3CCCC3)N3CCc4ccccc43)c(=O)[nH]c2cc1C (centres undefined)	·	·	·	5	·	11
CCOc1c(Br)cc(C(N)=O)cc1OCc1ccccc1	2	9	8	62*	3	14
NC(N)=N[C@@H]1C(O)[C@H](N=C(N)N)[C@@H](O)C(O)[C@H]1O (some centres undefined)	·	·	·	1	·	51*
CCc1ccc(OCC(O)CNC(C)(C)C)cc1 (centres undefined)	4	93*	-16	14	96*	8
CO/N=C/C(=N\Nc1ccc(OC)cc1)C(=O)c1ccc(F)cc1	·	2	1	43	-1	7
CCOC(=O)CC(=O)CSc1nc(-c2ccccc2)nc2ccc(Cl)cc12	·	·	·	23	·	9

Compound activity (PubChem BioAssay)
